# Assay results: article PMC4633020 (Journal of medicinal chemistry, 2015)
# Entries after “also recorded” stand apart in the source; their conditions may differ.
# Experiments:
# [1] = test system: E. faecium NCTC 7171; assay: MIC, broth microdilution; format: cell-based, Enterococcus faecium; details: for MIC: Enterococcus faecium, NCTC7171, E. faecium NCTC 7171; for antibacterial activity against E. faecium (in words): SAR discussion, E. faecium NCTC 7171
# [2] = test system: other bacteria in the ESKAPE panel; assay: Antibacterial screening against the ESKAPE panel; format: cell-based; details: result in words
# [3] = In vitro metabolic stability in human liver S9; format: in vitro ADME; details: calculated from in vitro half-life in human liver S9
# [4] = biological target: PBP2a of S. aureus (Staphylococcus aureus, UniProt P07944); assay: BOCILLIN FL binding assay for PBP2a; details: at concentrations of up to 100 μg/mL
# [5] = test system: PBP5fm of E. faecium; assay: BOCILLIN FL binding assay for PBP5fm; details: at up to 100 μg/mL
# Method in brief: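 Recombinant PBP5 (aa 34-678, E. faecium D63r) carried an N-terminal His-tag, was expressed in E. coli BL21(DE3), and was purified by anion exchange then metal chelate column. Enzyme (40 μM final) was preincubated with test compound in 25 mM Hepes, 1 M NaCl, pH 7.0 at 37 °C. BOCILLIN FL (30 μM final) was then added, with incubations of 20 min. Labelling was read by 12% SDS-PAGE fluorescence scan and band quantitation against a no-inhibitor control.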
# [6] = test system: PBPs in the E. faecium membrane fractions; assay: PBP inhibition in E. faecium membrane fractions; format: binding; details: data less clear due to low PBP copy numbers
# [7] = Plasma-protein binding, equilibrium dialysis; format: in vitro ADME; details: human plasma
# [8] = test system: E. faecium NCTC7171; assay: Macromolecular synthesis assays; format: cell-based, Enterococcus faecium; details: 2 × MIC (8 μg/mL), 120 min
# [9] = test system: transcription; assay: In vitro transcription assay; format: biochemical; details: T7 transcription kit
# [10] = test system: transcription and translation (β-galactosidase expression); assay: Tandem in vitro transcription and translation assay; format: biochemical, Escherichia coli; details: E. coli S30 extract
# [11] = Hemolysis assay; details: red blood cells
# [12] = marketed antibiotics; cited from earlier work
# PBP2a of S. aureus, sequence (P07944 whole entry): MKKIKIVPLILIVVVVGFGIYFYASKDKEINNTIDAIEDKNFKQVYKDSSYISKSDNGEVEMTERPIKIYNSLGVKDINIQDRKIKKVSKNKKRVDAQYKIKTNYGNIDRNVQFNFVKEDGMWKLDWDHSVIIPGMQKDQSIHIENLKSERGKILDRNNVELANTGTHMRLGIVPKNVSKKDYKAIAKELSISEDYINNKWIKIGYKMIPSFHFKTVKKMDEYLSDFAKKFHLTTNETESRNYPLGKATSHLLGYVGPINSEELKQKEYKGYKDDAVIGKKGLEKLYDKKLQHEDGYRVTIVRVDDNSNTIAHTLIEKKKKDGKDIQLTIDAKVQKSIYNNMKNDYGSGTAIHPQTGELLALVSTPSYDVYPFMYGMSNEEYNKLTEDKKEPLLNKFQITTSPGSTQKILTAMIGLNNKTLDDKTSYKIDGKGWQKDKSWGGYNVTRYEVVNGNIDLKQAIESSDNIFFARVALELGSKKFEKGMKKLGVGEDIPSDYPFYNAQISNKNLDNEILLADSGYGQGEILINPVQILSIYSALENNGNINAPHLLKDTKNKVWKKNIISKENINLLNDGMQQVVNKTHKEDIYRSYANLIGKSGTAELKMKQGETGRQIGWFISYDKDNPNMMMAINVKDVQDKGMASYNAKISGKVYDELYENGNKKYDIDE
molecule,measurement,setting,value
"CC1=C(C(N)=O)C(c2ccc(C(C)C)cc2)n2nc(SCc3ccccc3)nc2N1 (stereo not shown) [Compound 1, 2-(Benzylthio)-7-(4-isopropylphenyl)-5-methyl-4,7-dihydro-[1,2,4]triazolo[1,5-a]pyrimidine-6-carboxamide]",MIC,[1],≤ 8 µg/mL
same,antibacterial activity against the other bacteria in the ESKAPE panel,[2],No antibacterial activity
same,Apparent intrinsic clearance,[3],11.1 mLmin^−1kg^−1
same,inhibition of recombinant PBP2a,[4],no inhibition; also recorded: did not inhibit
same,inhibition of PBP5fm,[5],no inhibition; also recorded: did not inhibit
same,inhibition of PBPs in E. faecium membranes,[6],did not inhibit
CC1=C(C(N)=O)C(c2ccccc2)n2nc(SCc3ccccc3)nc2N1 (stereo not shown) [Compound 2],antibacterial activity against E. faecium (in words),[1],loss of antibacterial activity
CCc1ccc(C2C(C(N)=O)=C(C)Nc3nc(SCc4ccccc4)nn32)cc1 (stereo not shown) [Compound 4],MIC,[1],≤ 8 µg/mL
CC1=C(C(N)=O)C(c2ccc(O)cc2)n2nc(SCc3ccccc3)nc2N1 (stereo not shown) [Compound 6],antibacterial activity against E. faecium (in words),[1],loss of antimicrobial activity
COc1ccc(C2C(C(N)=O)=C(C)Nc3nc(SCc4ccccc4)nn32)cc1 (stereo not shown) [Compound 7],antibacterial activity against E. faecium (in words),[1],devoid of activity
COc1ccc(C2C(C(N)=O)=C(C)Nc3nc(SCc4ccccc4)nn32)cc1O (stereo not shown) [Compound 8],antibacterial activity against E. faecium (in words),[1],loss of antimicrobial activity
COc1ccc(C2C(C(N)=O)=C(C)Nc3nc(SCc4ccccc4)nn32)cc1OC (stereo not shown) [Compound 9],antibacterial activity against E. faecium (in words),[1],loss of antimicrobial activity
"CC1=C(C(N)=O)C(c2ccc(OC(C)C)cc2)n2nc(SCc3ccccc3)nc2N1 (stereo not shown) [Compound 10, 2-(Benzylthio)-7-(4-isopropoxyphenyl)-5-methyl-4,7-dihydro-[1,2,4]triazolo[1,5-a]pyrimidine-6-carboxamide]",MIC,[1],≤ 8 µg/mL
same,Apparent intrinsic clearance,[3],10.9 mLmin^−1kg^−1
same,Plasma-protein binding (in words),[7],high
CC1=C(C(N)=O)C(c2ccc(OC(F)(F)F)cc2)n2nc(SCc3ccccc3)nc2N1 (stereo not shown) [Compound 11],MIC,[1],≤ 8 µg/mL
same,antibacterial activity against E. faecium (in words),[1],retained activity
CSc1ccc(C2C(C(N)=O)=C(C)Nc3nc(SCc4ccccc4)nn32)cc1 (stereo not shown) [Compound 12],antibacterial activity against E. faecium (in words),[1],devoid of activity
"CCSc1ccc(C2C(C(N)=O)=C(C)Nc3nc(SCc4ccccc4)nn32)cc1 (stereo not shown) [Compound 13, 2-(Benzylthio)-7-(4-ethylthiophenyl]-5-methyl-4,7-dihydro[1,2,4]-triazolo[1,5-a]pyrimidine-6-carboxamide]",improvement of the anti-E. faecium activity,[1]; compared to the 4-OCH3 (7) and 4-SMe (12) derivatives,32 fold
same,Apparent intrinsic clearance,[3],<10.4 mLmin^−1kg^−1
same,Plasma-protein binding (in words),[7],high
"CC1=C(C(N)=O)C(c2ccc(N(C)C)cc2)n2nc(SCc3ccccc3)nc2N1 (stereo not shown) [Compound 16, 2-(Benzylthio)-7-(4-dimethylaminophenyl)-5-methyl-4,7-dihydro[1,2,4]triazolo[1,5-a]pyrimidine-6-carboxamide]",MIC,[1],≤ 8 µg/mL
same,Apparent intrinsic clearance,[3],<10.4 mLmin^−1kg^−1
same,inhibition of peptidoglycan biosynthesis,"[8]; D-[2,3-3H]-alanine incorporation",notable inhibition
same,inhibition of translation (protein synthesis),"[8]; L-[4,5-3H]-leucine incorporation",did not inhibit
same,inhibition of transcription (RNA synthesis),"[8]; [5,6-3H]-uridine incorporation",did not inhibit
same,inhibition of replication (DNA synthesis),[8]; [methyl-3H]-thymidine incorporation,did not inhibit
same,effect on in vitro transcription,[9],did not show any effect
same,effect on in vitro transcription and translation,[10],did not show any effect
same,hemolysis at 64 μg/mL,[11],1 to 2%
CCN(CC)c1ccc(C2C(C(N)=O)=C(C)Nc3nc(SCc4ccccc4)nn32)cc1 (stereo not shown) [Compound 17],MIC,[1],≤ 8 µg/mL
CCN(CC)CCOc1ccc(C2C(C(N)=O)=C(C)Nc3nc(SCc4ccccc4)nn32)cc1 (stereo not shown) [Compound 20],antibacterial activity against E. faecium (in words),[1],no activity
CC1=C(C(N)=O)C(c2ccc(C(F)(F)F)cc2)n2nc(SCc3ccccc3)nc2N1 (stereo not shown) [Compound 21],MIC,[1],≤ 8 µg/mL
same,antibacterial activity against E. faecium (in words),[1],retained activity
CC1=C(C(N)=O)C(c2ccc(F)cc2)n2nc(SCc3ccccc3)nc2N1 (stereo not shown) [Compound 22],antibacterial activity against E. faecium (in words),[1],did not show any activity
CC1=C(C(N)=O)C(c2ccc(Cl)cc2)n2nc(SCc3ccccc3)nc2N1 (stereo not shown) [Compound 23],antibacterial activity against E. faecium (in words),[1],did not show any activity
CC1=C(C(N)=O)C(c2ccc(C#N)cc2)n2nc(SCc3ccccc3)nc2N1 (stereo not shown) [Compound 24],antibacterial activity against E. faecium (in words),[1],retained activity
CC1=C(C(N)=O)C(c2ccccc2C(F)(F)F)n2nc(SCc3ccccc3)nc2N1 (stereo not shown) [Compound 27],antibacterial activity against E. faecium (in words),[1],inactive
CC1=C(C(N)=O)C(C2CCCCC2)n2nc(SCc3ccccc3)nc2N1 (stereo not shown) [Compound 42],antibacterial activity against E. faecium (in words),[1],devoid of activity
CCOC(=O)C1=C(C)Nc2nc(SCc3ccccc3)nn2C1c1ccc(N(C)C)cc1 (stereo not shown) [Compound 43],antibacterial activity against E. faecium (in words),[1],lost antimicrobial activity
CNC(=O)C1=C(C)Nc2nc(SCc3ccccc3)nn2C1c1ccc(N(C)C)cc1 (stereo not shown) [Compound 45],antibacterial activity against E. faecium (in words),[1],slight reduction of activity
CN(C)c1ccc(C2C3=C(CCCC3=O)Nc3nc(SCc4ccccc4)nn32)cc1 (stereo not shown) [Compound 46],antibacterial activity against E. faecium (in words),[1],abolished activity
CC1=C(C(=O)Nc2ccccc2)C(c2ccc(N(C)C)cc2)n2nc(SCc3ccccc3)nc2N1 (stereo not shown) [Compound 51],antibacterial activity against E. faecium (in words),[1],slight reduction of activity
CC1=C(C(N)=O)C(c2ccc(N(C)C)cc2)n2nc(SCCNC(=O)OCc3ccccc3)nc2N1 (stereo not shown) [Compound 72],antibacterial activity against E. faecium (in words),[1],not tolerated
CC1=C(C(N)=O)C(c2ccc(C(C)C)cc2)n2nc(SCCNC(=O)OCc3ccccc3)nc2N1 (stereo not shown) [Compound 73],antibacterial activity against E. faecium (in words),[1],not tolerated
CC1=C(C(N)=O)C(c2ccc(C(=O)O)cc2)n2nc(SCCNC(=O)OCc3ccccc3)nc2N1 (stereo not shown) [Compound 74],antibacterial activity against E. faecium (in words),[1],not tolerated
CC1=C(C(N)=O)C(c2ccc(N(C)C)cc2)n2nc(SCc3ccncc3)nc2N1 (stereo not shown) [Compound 75],antibacterial activity against E. faecium (in words),[1],loss of activity
CC1=C(C(N)=O)C(c2ccc(N(C)C)cc2)n2nc(Sc3ccccn3)nc2N1 (stereo not shown) [Compound 76],antibacterial activity against E. faecium (in words),[1],loss of activity
CC1=C(C(N)=O)C(c2ccc(N(C)C)cc2)n2nc(SCc3ccc(C(F)(F)F)cc3)nc2N1 (stereo not shown) [Compound 80],antibacterial activity against E. faecium (in words),[1],no activity
CC1=C(C(N)=O)C(c2ccc(N(C)C)cc2)n2nc(SCc3ccc(OC(F)(F)F)cc3)nc2N1 (stereo not shown) [Compound 81],antibacterial activity against E. faecium (in words),[1],no activity
CC1=C(C(N)=O)C(c2ccc(N(C)C)cc2)n2nc(SCc3ccc(SC(F)(F)F)cc3)nc2N1 (stereo not shown) [Compound 82],antibacterial activity against E. faecium (in words),[1],as active as compound 1
"CC1=C(C(N)=O)C(c2ccc(N(C)C)cc2)n2nc(SCc3ccc([N+](=O)[O-])cc3)nc2N1 (stereo not shown) [Compound 83, 2-(4-Nitrobenzylthio)-7-(4-dimethylaminophenyl)-5-methyl-4,7-dihydro[1,2,4]triazolo[1,5-a]pyrimidine-6-carboxamide]",antibacterial activity against E. faecium (in words),[1],as good as compound 16
same,Apparent intrinsic clearance,[3],<10.4 mLmin^−1kg^−1
same,Plasma-protein binding (in words),[7],high
"CC1=C(C(N)=O)C(c2ccc(N(C)C)cc2)n2nc(SCc3ccc(C#N)cc3)nc2N1 (stereo not shown) [Compound 84, 2-(4-Cyanobenzylthio)-7-(4-dimethylaminophenyl)-5-methyl-4,7-dihydro-[1,2,4]triazolo[1,5-a]pyrimidine-6-carboxamide]",antibacterial activity against E. faecium (in words),[1],as active as compound 1
same,Apparent intrinsic clearance,[3],<10.4 mLmin^−1kg^−1
same,inhibition of recombinant PBP2a,[4],lacked the ability to inhibit; also recorded: did not inhibit
same,inhibition of PBP5fm,[5],lacked the ability to inhibit; also recorded: did not inhibit
same,inhibition of PBPs in E. faecium membranes,[6],did not inhibit
same,hemolysis at 64 μg/mL,[11],1 to 2%
CCCCCCCCCC(=O)N[C@@H](Cc1c[nH]c2ccccc12)C(=O)N[C@H](CC(N)=O)C(=O)N[C@@H](CC(=O)O)C(=O)N[C@@H]1C(=O)NCC(=O)N[C@@H](CCCN)C(=O)N[C@@H](CC(=O)O)C(=O)N[C@H](C)C(=O)N[C@@H](CC(=O)O)C(=O)NCC(=O)N[C@H](CO)C(=O)N[C@@H]([C@H](C)CC(=O)O)C(=O)N[C@@H](CC(=O)c2ccccc2N)C(=O)O[C@@H]1C [daptomycin],plasma protein binding,[12],> 91%
Cc1onc(-c2ccccc2)c1C(=O)N[C@@H]1C(=O)N2[C@@H]1SC(C)(C)[C@@H]2C(=O)O [oxacillin],plasma protein binding,[12],> 91%
CO[C@H]1/C=C/O[C@@]2(C)Oc3c(C)c(O)c4c(O)c(c(/C=N/N5CCN(C)CC5)c(O)c4c3C2=O)NC(=O)/C(C)=C\C=C\[C@H](C)[C@H](O)[C@@H](C)[C@@H](O)[C@@H](C)[C@H](OC(C)=O)[C@@H]1C [rifampicin],plasma protein binding,[12],> 91%
teicoplanin,plasma protein binding,[12],> 91%
